From PMC9719863 (Molecular Metabolism, 2022)
*1 amine or outer side, *2 acyl side, *3 side chain or, on linkers, in order; H or OH if unused. Where a SMILES comes first, the peptide text is derived from it. Side-chain parts run from the residue outwards. The star is where a group is joined. γGlu = O=C(O)[C@H](CCC(=O)[*:2])N[*:1]; Palmitoyl = CCCCCCCCCCCCCCCC(=O)*

How the values were obtained:
hGIPR = molecular target: T1, hGIPR (Homo sapiens, UniProt P48546); assay: cAMP CRE-luciferase assay in BHK cells expressing GIPR; assay type: cell-based; settings: agonist mode, without native ligand
T1 sequence (P48546 22-466): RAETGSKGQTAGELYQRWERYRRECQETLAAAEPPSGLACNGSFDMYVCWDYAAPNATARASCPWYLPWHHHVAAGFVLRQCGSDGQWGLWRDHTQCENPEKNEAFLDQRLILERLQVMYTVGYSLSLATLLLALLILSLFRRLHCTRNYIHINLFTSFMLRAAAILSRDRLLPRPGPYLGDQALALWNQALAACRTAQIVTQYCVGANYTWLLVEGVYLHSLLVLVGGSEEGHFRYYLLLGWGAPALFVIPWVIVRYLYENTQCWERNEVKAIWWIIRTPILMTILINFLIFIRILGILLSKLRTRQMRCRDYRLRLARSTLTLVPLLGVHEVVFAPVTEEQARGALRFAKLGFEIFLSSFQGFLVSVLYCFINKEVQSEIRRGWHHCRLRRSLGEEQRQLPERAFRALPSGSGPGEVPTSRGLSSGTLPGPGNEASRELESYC

mGIPR = molecular target: T2, mGIPR (Mus musculus, UniProt Q0P543); assay: as above; assay type: cell-based
T2 sequence (Q0P543 19-460): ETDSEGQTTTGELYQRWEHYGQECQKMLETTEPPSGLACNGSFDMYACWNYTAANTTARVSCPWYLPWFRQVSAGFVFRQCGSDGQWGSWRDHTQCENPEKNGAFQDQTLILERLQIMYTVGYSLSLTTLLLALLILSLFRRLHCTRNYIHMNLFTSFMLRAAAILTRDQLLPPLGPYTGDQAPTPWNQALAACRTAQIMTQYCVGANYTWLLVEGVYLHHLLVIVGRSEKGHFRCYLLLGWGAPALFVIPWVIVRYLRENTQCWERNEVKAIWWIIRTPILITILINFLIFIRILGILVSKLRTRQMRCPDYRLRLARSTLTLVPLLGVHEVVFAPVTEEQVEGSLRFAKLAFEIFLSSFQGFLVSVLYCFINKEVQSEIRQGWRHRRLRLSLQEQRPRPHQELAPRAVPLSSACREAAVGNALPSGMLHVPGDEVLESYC

hGLP-1R = hGLP-1R (Homo sapiens, UniProt P43220); assay: cAMP CRE-luciferase assay in BHK cells expressing GLP-1R; assay type: cell-based
Chain of hGLP-1R (P43220 24-463): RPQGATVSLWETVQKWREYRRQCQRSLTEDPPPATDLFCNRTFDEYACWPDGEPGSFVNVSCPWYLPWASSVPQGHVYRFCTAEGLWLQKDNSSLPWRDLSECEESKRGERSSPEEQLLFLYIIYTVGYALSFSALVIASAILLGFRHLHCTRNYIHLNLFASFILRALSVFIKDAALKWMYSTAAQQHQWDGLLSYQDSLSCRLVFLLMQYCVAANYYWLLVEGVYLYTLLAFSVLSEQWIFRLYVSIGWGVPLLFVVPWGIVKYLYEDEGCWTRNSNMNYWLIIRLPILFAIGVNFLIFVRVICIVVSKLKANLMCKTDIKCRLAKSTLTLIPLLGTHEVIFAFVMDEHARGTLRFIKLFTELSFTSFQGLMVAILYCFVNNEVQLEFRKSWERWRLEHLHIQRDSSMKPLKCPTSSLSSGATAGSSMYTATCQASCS
In short: (§1)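 Stably transfected BHK cells carried receptor plus CRE-firefly luciferase reporter, seeded 5,000/well overnight, then DPBS-washed. 12-point dilutions in DMEM (no phenol red), 10 mM HEPES, 1% ovalbumin, 0.1% Pluronic F-68, ± EC80 native ligand (antagonist mode), 3 h, 37 °C. Luminescence read after SteadyLite, 30 min RT. EC50/IC50 by nonlinear regression of log concentration vs response; duplicate experiment.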

mGLP-1R = molecular target: T3, mGLP-1R (Mus musculus, UniProt O35659); assay: cAMP CRE-luciferase assay in BHK cells expressing GLP-1R; assay type: cell-based; settings: antagonist mode, compared with hGLP-1R
T3 sequence (O35659 22-463): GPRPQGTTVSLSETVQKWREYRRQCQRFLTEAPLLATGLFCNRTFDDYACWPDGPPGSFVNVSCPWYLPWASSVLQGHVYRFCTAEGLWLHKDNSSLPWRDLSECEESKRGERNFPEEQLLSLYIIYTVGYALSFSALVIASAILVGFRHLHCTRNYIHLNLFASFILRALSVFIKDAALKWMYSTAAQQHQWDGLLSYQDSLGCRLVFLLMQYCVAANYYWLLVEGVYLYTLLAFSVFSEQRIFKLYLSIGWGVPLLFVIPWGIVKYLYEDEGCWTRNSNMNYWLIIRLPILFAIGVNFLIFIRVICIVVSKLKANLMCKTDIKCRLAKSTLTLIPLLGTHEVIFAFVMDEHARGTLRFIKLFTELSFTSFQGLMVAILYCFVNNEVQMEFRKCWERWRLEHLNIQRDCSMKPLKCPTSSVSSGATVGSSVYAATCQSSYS
In short: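 Stably transfected BHK cells with receptor and CRE-firefly luciferase reporter, 5,000 cells/well, incubated overnight and washed in DPBS. Exposed 3 h at 37 °C to a 12-point serial dilution of test compound with EC80 native ligand, in DMEM (no phenol red) with 10 mM HEPES, 1% ovalbumin, 0.1% Pluronic F-68.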

hGcgR = hGcgR (Homo sapiens, UniProt P47871); assay: cAMP CRE-luciferase assay in BHK cells expressing glucagon receptor; assay type: cell-based
Chain of hGcgR (P47871 26-477): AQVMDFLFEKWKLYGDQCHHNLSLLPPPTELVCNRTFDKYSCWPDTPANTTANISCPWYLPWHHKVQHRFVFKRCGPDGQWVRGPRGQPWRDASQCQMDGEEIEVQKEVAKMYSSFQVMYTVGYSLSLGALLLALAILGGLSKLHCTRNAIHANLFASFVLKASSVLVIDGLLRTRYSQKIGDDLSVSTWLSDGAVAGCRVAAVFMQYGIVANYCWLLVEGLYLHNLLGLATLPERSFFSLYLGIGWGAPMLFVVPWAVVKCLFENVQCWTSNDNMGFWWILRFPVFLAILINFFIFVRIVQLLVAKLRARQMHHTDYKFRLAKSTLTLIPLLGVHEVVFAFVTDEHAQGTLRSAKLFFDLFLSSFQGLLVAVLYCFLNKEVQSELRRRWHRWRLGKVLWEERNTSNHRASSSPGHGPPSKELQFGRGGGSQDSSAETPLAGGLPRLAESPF
In short: as §1

mGcgR = mGcgR (Mus musculus, UniProt Q61606); assay: as above; assay type: cell-based
Chain of mGcgR (Q61606 27-485): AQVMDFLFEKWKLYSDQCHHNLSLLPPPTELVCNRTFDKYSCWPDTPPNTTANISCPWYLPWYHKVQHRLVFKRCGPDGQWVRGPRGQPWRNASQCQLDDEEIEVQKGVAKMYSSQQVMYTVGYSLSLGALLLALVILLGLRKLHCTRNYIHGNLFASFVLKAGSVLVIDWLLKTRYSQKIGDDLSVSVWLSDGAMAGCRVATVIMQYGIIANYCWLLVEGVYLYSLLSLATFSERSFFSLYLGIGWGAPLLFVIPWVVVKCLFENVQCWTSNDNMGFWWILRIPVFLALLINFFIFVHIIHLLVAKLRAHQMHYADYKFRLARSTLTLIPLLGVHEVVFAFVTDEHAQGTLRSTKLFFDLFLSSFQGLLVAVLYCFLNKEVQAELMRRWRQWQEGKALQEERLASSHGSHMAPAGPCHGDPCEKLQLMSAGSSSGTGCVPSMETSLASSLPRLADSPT
In short: as §1

Pharmacokinetic = assay type: in vivo; settings: male, C57BL/6 J, mouse, plasma, sc, 500 nmol/kg
In short: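 Male C57BL/6J mice fed 58% fat, high-sugar diet ≥16 weeks (61–74 g) received one SC dose of 500 nmol/kg, n = 4. Plasma sampled 5 min to 72 h, methanol-precipitated (14-fold), centrifuged, diluted 3-fold in 0.1% formic acid, and quantified by LC-MS selected ion monitoring against plasma standards (0.5–4000 nM). Parameters derived noncompartmentally with sparse sampling.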

DIO mice [1] = assay: Intraperitoneal glucose tolerance test; assay type: in vivo, mouse; settings: IPGTT (Figure 6C,D) and oral glucose tolerance test (Supplemental figure 3)
In short: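 Male C57BL/6J mice on 58% fat, high-sugar diet for ≥16 weeks, fasted 6 h. Antagonist (500 or 1500 nmol/kg) injected 2 h before glucose; semaglutide 2 nmol/kg injected 1 h before. Glucose 2.5 g/kg (20% solution) given i.p. or by oral gavage. Tail-vein glucose measured from baseline.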

DIO mice [2] = assay: Oral glucose tolerance test; assay type: in vivo, mouse; settings: high dose (1500 nmol/kg) SC prior to oral gavage of glucose 2.5 g/kg, n = 8 per group
In short: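 DIO male C57BL/6J mice (58% fat, high-sugar diet ≥16 weeks), fasted 6 h with water available. Antagonist injected 2 h before oral gavage of 2.5 g/kg glucose (20% solution). Tail-vein blood glucose measured from baseline; glucose integrated AUC derived.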

DIO male C57BL/6 J mice = assay: Chronic once-daily dosing study on body weight in DIO mice; assay type: in vivo, mouse; settings: for Percent change in body weight: 27-28 d, n = 8
In short: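 DIO male C57BL/6J mice (58% fat, high-sugar diet, ~12 weeks; >55 g) housed 4/cage at 22 °C on a 12 h light–dark cycle. Groups of n = 8 were normalized for body weight. Test compound was given SC once daily in the light cycle for 28 days, in pH 7.4 vehicle (0.05% polysorbate-80, 50 mM sodium phosphate, 70 mM NaCl). Body weight was taken every other day before dosing, as % change from initial.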

intact human islets = assay: Human islet perifusion, insulin secretion; assay type: cell-based; settings: islets from two human donors, 7 1 uM, 4 technical replicates per donor
In short: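 Islets from human donors (purity ≥80%) recovered overnight in RPMI with 6.7 mM glucose and 10% FBS, then used within 4 days. 75 handpicked islets per chamber in KRPH buffer (2.7 mM glucose, pH 7.4). Equilibrated 48 min (1% then 0.1% BSA), then perifused in intervals with 1 uM antagonist in KRPH + 0.1% BSA. Insulin measured by Lumit immunoassay.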

DIO mice [3] = settings: with the GLP-1R agonist liraglutide; cited from earlier work

SMILES | Agonism at the hGIPR (cAMP production by peptide alone) (hGIPR) | Agonism at the mGIPR (cAMP production by peptide alone) (mGIPR; agonist mode, without native ligand) | Agonism at hGLP-1R (maximal) (hGLP-1R; agonist mode, Figure 3C) [%] | % inhibition of native GLP-1 action, hGLP-1R (hGLP-1R; antagonist mode) [%] | Antagonism at mGLP-1R (mGLP-1R) | EC50 (hGcgR) [µM] | EC50 (mGcgR) [µM] | Antagonism at mGcgR (mGcgR; antagonist mode vs glucagon) | half-life (Pharmacokinetic) [h] | Effect on semaglutide mediated reductions in blood glucose (DIO mice [1]) | Glucose control in OGTT (endogenous incretin action) (DIO mice [2]) | Glucose iAUC in IPGTT on day 26, high dose (DIO male C57BL/6 J mice; 7 alone 1500 nmol/kg/d, 24 h after compound injection) | Percent change in body weight (DIO male C57BL/6 J mice; 7 at 500 nmol/kg/d SC once daily) | Percent change in body weight (DIO male C57BL/6 J mice; 7 at 1500 nmol/kg/d SC once daily) [%] | Fasted insulin (DIO male C57BL/6 J mice; 6 h fast on day 27 of treatment, plasma) | Glucose control in IPGTT on day 26 (DIO male C57BL/6 J mice; 24 h after compound injection, semaglutide 2 nmol/kg/d, semaglutide plus 7, 7 alone 500 nmol/kg/d) | Insulin secretion in response to GIPR antagonist alone (high glucose) (intact human islets) | Fold less potent at mGIPR than 7 in vitro (mGIPR; 13 compared with 7) [fold] | AUC (Pharmacokinetic) [µM·h] | Weight loss when co-administrated with liraglutide (DIO mice [3])
CCCCCCCCCCCCCCCC(=O)N[C@@H](CCC(=O)NCCCC[C@H](NC(=O)[C@H](Cc1ccc(O)cc1)NC(=O)[C@H](CC(=O)O)NC(=O)[C@H](CO)NC(=O)[C@@H](NC(=O)[C@H](Cc1ccccc1)NC(=O)[C@@H](NC(C)=O)[C@@H](C)O)[C@@H](C)CC)C(=O)N[C@H](C(=O)N[C@@H](C)C(=O)N[C@@H](CC(C)C)C(=O)N[C@@H](CC(=O)O)C(=O)N[C@@H](CCCCN)C(=O)N[C@H](C(=O)N[C@@H](CCCNC(=N)N)C(=O)N[C@@H](CCC(N)=O)C(=O)N[C@@H](CCC(N)=O)C(=O)N[C@@H](CCC(=O)O)C(=O)N[C@@H](Cc1ccccc1)C(=O)N[C@H](C(=O)N[C@@H](CC(N)=O)C(=O)N[C@@H](Cc1c[nH]c2ccccc12)C(=O)N[C@@H](CC(C)C)C(=O)N[C@@H](CC(C)C)C(=O)N[C@@H](C)C(=O)N[C@@H](CCC(N)=O)C(=O)N[C@@H](CCCCN)C(=O)NCC(=O)O)C(C)C)[C@@H](C)CC)[C@@H](C)CC)C(=O)O [Peptide 7, [Nα-Ac, L14, R18, E21] hGIP(5–31)-K11 (γE-C16)] | negligible cAMP production as agonists | negligible cAMP production as agonists | ≤ 20 | 68 | less antagonism at the mGLP-1R relative to hGLP-1R | > 12 | > 7 | no antagonism | 8.45 | did not affect semaglutide mediated reductions in blood glucose | worsened glucose control | numeric but insignificant lowering of glucose iAUC | +2.57% | −2.88 | did not modify reduction in fasting insulin levels seen with semaglutide treatment | significantly improved glucose control compared to controls | modest and transient, statistically insignificant rise in insulin secretion |  |  | 
CCCCCCCCCCCCCCCC(=O)N[C@@H](CCC(=O)N[C@@H](CCC(=O)NCCCC[C@H](NC(=O)[C@H](CC(=O)O)NC(=O)[C@H](CO)NC(=O)[C@@H](NC(=O)[C@H](Cc1ccccc1)NC(=O)[C@@H](NC(C)=O)[C@@H](C)O)[C@@H](C)CC)C(=O)N[C@@H](CO)C(=O)N[C@H](C(=O)N[C@@H](C)C(=O)N[C@@H](CC(C)C)C(=O)N[C@@H](CC(=O)O)C(=O)N[C@@H](CCCCN)C(=O)N[C@H](C(=O)N[C@@H](CCCNC(=N)N)C(=O)N[C@@H](CCC(N)=O)C(=O)N[C@@H](CCC(N)=O)C(=O)N[C@@H](CCC(=O)O)C(=O)N[C@@H](Cc1ccccc1)C(=O)N[C@H](C(=O)N[C@@H](CC(N)=O)C(=O)N[C@@H](Cc1c[nH]c2ccccc12)C(=O)N[C@@H](CC(C)C)C(=O)N[C@@H](CC(C)C)C(=O)N[C@@H](C)C(=O)N[C@@H](CCC(N)=O)C(=O)N[C@@H](CCCCN)C(=O)NCC(=O)N[C@@H](CCCCN)C(=O)N[C@@H](CCCCN)C(=O)N[C@@H](CC(N)=O)C(=O)N[C@@H](CC(=O)O)C(=O)N[C@@H](Cc1c[nH]c2ccccc12)C(=O)N[C@@H](CCCCN)C(=O)N[C@@H](Cc1c[nH]cn1)C(=O)N[C@@H](CC(N)=O)C(=O)N[C@H](C(=O)N[C@H](C(=O)N[C@@H](CCC(N)=O)C(N)=O)[C@@H](C)O)[C@@H](C)CC)C(C)C)[C@@H](C)CC)[C@@H](C)CC)C(=O)O)C(=O)O [Peptide 13, [N^α-Ac, L14, R18, E21] hGIP(5–42)-K10 (γEγE-C16)] (Ac-TFISDK([γGlu-γGlu-Palmitoyl])SIALDKIRQQEFVNWLLAQKGKKNDWKHNITQ-NH2) |  |  |  |  |  |  |  |  | 1.12 |  |  |  |  |  |  |  |  | ~5 | 21.1 | did not improve weight loss
